Results from ChEMBL document CHEMBL1134817, “Mixed kappa agonists and mu agonists/antagonists as potential pharmacotherapeutics for cocaine abuse: synthesis and opioid receptor binding affinity of N-substituted derivatives of morphinan” (Bioorg Med Chem Lett, 2001).

What was measured:
[1] = target: Opioid receptors; mu & kappa (Homo sapiens) (UniProt P41145+P35372); test: Selectivity ratio of kappa opioid receptor to that of mu opioid receptor in guinea pig brain membranes; type: cell membranes; conditions: Cavia porcellus; target entry is the homologue from another species
[2] = target: T1, Kappa-type opioid receptor (Cavia porcellus, UniProt P41144); test: Binding affinity towards guinea pig Opioid receptor kappa 1 using radioligand [3H]U-69593
Method in brief: (§1)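 Competitive displacement binding on guinea pig brain membranes. Each receptor was labelled with its own tritiated radioligand: [³H]DAMGO (μ agonist) for μ, [³H]naltrindole (δ antagonist) for δ, and [³H]U69593 (κ agonist) for κ. The method follows an earlier protocol.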

Mu-type opioid receptor = Mu-type opioid receptor (Cavia porcellus, UniProt P97266); test: Binding affinity towards Opioid receptor mu 1 in guinea pig brain membranes using [3H]DAMGO as radioligand; type: cell membranes, Membrane; method in brief: as §1
[3] = target: Opioid receptors; delta & kappa (Homo sapiens) (UniProt P41145+P41143); test: Selectivity ratio of kappa opioid receptor to that of delta opioid receptor in guinea pig brain membranes; type: cell membranes; conditions: Cavia porcellus; target entry is the homologue from another species
[4] = target: T1, Kappa-type opioid receptor; test: Binding affinity towards Opioid receptor kappa 1 in guinea pig brain membranes using [3H]U-69593 as radioligand; type: cell membranes, Membrane; method in brief: as §1
[5] = Binding affinity towards Opioid receptor delta 1 in guinea pig brain membranes using [3H]naltrindole as radioligand

Mu-type opioid receptor, sequence (P97266 whole entry): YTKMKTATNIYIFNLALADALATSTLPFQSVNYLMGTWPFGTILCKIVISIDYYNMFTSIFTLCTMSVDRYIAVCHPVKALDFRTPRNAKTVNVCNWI
T1 sequence (P41144 whole entry): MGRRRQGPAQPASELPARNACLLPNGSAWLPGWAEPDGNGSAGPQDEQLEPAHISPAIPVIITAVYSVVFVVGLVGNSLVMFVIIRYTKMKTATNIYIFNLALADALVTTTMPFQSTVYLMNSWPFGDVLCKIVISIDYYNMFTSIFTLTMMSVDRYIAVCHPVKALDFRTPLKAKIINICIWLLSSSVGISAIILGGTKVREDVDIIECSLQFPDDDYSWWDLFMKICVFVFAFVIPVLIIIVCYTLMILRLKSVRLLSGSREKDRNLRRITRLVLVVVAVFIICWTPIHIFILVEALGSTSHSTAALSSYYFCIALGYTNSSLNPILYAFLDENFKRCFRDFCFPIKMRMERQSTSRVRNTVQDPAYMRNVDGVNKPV
Opioid receptors; delta & kappa (Homo sapiens), sequence (P41143 whole entry, looked up): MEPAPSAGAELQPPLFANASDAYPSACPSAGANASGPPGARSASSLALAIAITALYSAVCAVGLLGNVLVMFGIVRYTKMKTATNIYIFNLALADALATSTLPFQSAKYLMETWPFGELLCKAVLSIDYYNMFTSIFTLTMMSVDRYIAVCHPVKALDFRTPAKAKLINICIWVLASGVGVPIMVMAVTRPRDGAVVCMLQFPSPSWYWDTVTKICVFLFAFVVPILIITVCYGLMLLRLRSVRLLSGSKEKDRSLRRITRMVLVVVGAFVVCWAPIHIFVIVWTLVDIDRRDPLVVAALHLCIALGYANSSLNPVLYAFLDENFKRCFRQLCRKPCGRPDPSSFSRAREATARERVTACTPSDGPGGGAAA
Opioid receptors; delta & kappa (Homo sapiens), sequence (P41145 whole entry, looked up): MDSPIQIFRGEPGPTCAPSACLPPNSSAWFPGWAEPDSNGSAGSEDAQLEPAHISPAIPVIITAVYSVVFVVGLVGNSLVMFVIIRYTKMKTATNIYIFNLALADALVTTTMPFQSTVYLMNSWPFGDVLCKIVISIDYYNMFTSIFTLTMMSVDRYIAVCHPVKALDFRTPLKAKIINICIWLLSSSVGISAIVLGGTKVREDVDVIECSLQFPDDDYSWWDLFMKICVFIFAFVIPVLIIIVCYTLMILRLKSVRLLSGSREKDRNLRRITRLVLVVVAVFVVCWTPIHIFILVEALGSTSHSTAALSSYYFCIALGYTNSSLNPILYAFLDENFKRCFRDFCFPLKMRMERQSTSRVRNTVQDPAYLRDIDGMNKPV
Opioid receptors; mu & kappa (Homo sapiens), sequence (P35372 whole entry, looked up): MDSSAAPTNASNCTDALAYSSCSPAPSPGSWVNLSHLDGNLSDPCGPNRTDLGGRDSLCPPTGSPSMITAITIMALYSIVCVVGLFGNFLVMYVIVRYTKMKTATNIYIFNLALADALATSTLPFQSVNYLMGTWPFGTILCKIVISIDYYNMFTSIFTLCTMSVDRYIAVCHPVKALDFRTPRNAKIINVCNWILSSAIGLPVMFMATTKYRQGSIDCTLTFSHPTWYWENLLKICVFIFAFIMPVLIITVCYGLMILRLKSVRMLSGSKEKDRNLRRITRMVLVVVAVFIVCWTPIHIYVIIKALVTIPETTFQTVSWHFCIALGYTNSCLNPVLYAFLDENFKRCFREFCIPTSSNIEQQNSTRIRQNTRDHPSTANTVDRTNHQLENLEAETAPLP
Opioid receptors; mu & kappa (Homo sapiens), sequence (P41145 whole entry, looked up): as the sequence (P41145 whole entry, looked up) above

SMILES	Selectivity [1]	Ki [2]	Ki (Mu-type opioid receptor)	Selectivity [3]	Ki [4]	Ki [5]
O=C(CCN1CC[C@]23CCCC[C@H]2[C@H]1Cc1cc(O)ccc13)c1ccco1	0.035	7.9 nM	0.28 nM	5		
Oc1ccc2c(c1)C[C@@H]1[C@@H]3CCCC[C@]23CCN1Cc1ccccc1	11	1.9 nM	20 nM	220		
Oc1ccc2c(c1)C[C@@H]1[C@@H]3CCCC[C@]23CCN1CCC(O)c1cccs1 (some centres undefined)	0.2	25 nM	4.1 nM	4		
CCOCCN1CC[C@]23CCCC[C@H]2[C@H]1Cc1cc(O)ccc13	0.8		0.26 nM	16	0.33 nM	
Oc1ccc2c(c1)[C@@]13CCCC[C@H]1[C@@H](C2)N(CC1CC1)CC3 [CYCLORPHAN]						0.22 nM
Oc1ccc2c(c1)C[C@@H]1[C@@H]3CCCC[C@]23CCN1CCCF	2		0.18 nM	10	0.083 nM	
Oc1ccc2c(c1)C[C@@H]1[C@@H]3CCCC[C@]23CCN1CCC(O)c1ccco1 (some centres undefined)	0.35	12 nM	4.2 nM	2		
Oc1ccc2c(c1)C[C@@H]1[C@@H]3CCCCC23CCN1Cc1cccs1	5	0.32 nM	1.5 nM	160		
N#CCCN1CC[C@]23CCCC[C@H]2[C@H]1Cc1cc(O)ccc13	1.4	0.23 nM	0.33 nM	11		
CC(C)CN1CC[C@]23CCCC[C@H]2[C@H]1Cc1cc(O)ccc13	3		0.54 nM	35	0.16 nM	
C#CCN1CC[C@]23CCCC[C@H]2[C@H]1Cc1ccc(O)cc13	1	0.003 nM	0.0032 nM	210		
Oc1ccc2c(c1)C[C@@H]1[C@@H]3CCCC[C@]23CCN1CCOc1ccccc1	0.06	15 nM	0.92 nM	2		
Oc1ccc2c(c1)[C@@]13CCCC[C@H]1[C@@H](C2)N(CC1CCC1)CC3 [BUTORPHAN]	2			18	0.07 nM	1.3 nM
C=CCN1CC[C@]23CCCC[C@H]2[C@H]1Cc1cc(O)ccc13	2	0.16 nM	0.34 nM	26		
Oc1ccc2c(c1)C[C@@H]1[C@@H]3CCCCC23CCN1CC1CCCC1	5		0.96 nM	33	0.21 nM	
COCCN1CC[C@]23CCCC[C@H]2[C@H]1Cc1cc(O)ccc13	1	0.094 nM	0.11 nM	6		
Oc1ccc2c(c1)C[C@@H]1[C@@H]3CCCC[C@]23CCN1CCC(F)(F)F	2	1.3 nM	2.3 nM	21		
N#CCCCN1CC[C@]23CCCC[C@H]2[C@H]1Cc1cc(O)ccc13	0.42	0.38 nM	0.16 nM	8		
CN1CC[C@]23CCCC[C@H]2[C@H]1Cc1ccc(O)cc13 [LEVORPHANOL]	0.09			2		4.2 nM
Oc1ccc2c(c1)C[C@@H]1[C@@H]3CCCCC23CCN1CC1CCCCC1	12		18 nM	46	1.5 nM	
Oc1ccc2c(c1)C[C@@H]1[C@@H]3CCCC[C@]23CCN1C/C=C/I	0.13	0.037 nM	0.0048 nM	730		
O=C(CCN1CC[C@]23CCCC[C@H]2[C@H]1Cc1cc(O)ccc13)c1cccs1	0.06	4.5 nM	0.27 nM	2		
Oc1ccc2c(c1)C[C@@H]1[C@@H]3CCCC[C@]23CCN1CCc1ccccc1	0.092	1.3 nM	0.12 nM	2		
O=C(CCN1CC[C@]23CCCC[C@H]2[C@H]1Cc1cc(O)ccc13)c1ccccc1	0.04	9.9 nM	0.43 nM	2		
Oc1ccc2c(c1)C[C@@H]1[C@@H]3CCCC[C@]23CCN1CC=CI	0.6	0.65 nM	0.42 nM	51		
Oc1ccc2c(c1)C[C@@H]1[C@@H]3CCCC[C@]23CCN1CCC(O)c1ccccc1 (some centres undefined)	0.4	57 nM	21 nM	2		
Oc1ccc2c(c1)C[C@@H]1[C@@H]3CCCC[C@]23CCN1Cc1ccco1	4	0.13 nM	0.54 nM	65		
